An excerpt weighted towards active compounds, which were near 0.57% of everything screened.
GASC-1 inh: human JMJD2C demethylase inhibition; hit rate 0.069% among 330,000; inhibition, % at 2.35 µM; AID 2099; Q9H3R0; GST-JMJD2C(1-420) H3K9me3 demethylation, DELFIA europium;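 active means more than half of a compound's replicate wells show inhibition beyond 50%, single wells judged on their own value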;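 further: signal counts dimethyl H3K9 product captured on neutravidin plate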
Arr AP2 block: blocks beta-arrestin peptide binding to AP2 adaptin. FITC-arrestin peptide / GST-AP2 beads, flow cytometry; AP2 beta2 appendage carries R879A mutation. inhibition, % at 10 µM. hit rate 0.31% among 340,000. AID 504490;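 active means inhibition above a set limit, near 3 SD of compounds lacking own fluorescence, cut at about 54% in these data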
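test system = AP2 appendage R879A on GSH beads | buffer or medium = PBS plus Tween 20 (0.05%) and BSA (0.1%) | incubation = 12 min plus 1 h, RT | detection = bead flow cytometry, FITC channel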
p-CIP stab down: p/CIP protein destabilization. F442A p/CIP-EGFP cells, EGFP fluorescence, 16 h. Q05BA5. hit rate 0.01% among 290,000. decrease of EGFP signal, % at 10 µM;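 active means EGFP signal decrease of at least 30% at 10 µM or well 3 SD below plate mean, unless failing retest; inactive means the rest, including hits failing retest or dose response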
Target sequence (Q05BA5 1-1403): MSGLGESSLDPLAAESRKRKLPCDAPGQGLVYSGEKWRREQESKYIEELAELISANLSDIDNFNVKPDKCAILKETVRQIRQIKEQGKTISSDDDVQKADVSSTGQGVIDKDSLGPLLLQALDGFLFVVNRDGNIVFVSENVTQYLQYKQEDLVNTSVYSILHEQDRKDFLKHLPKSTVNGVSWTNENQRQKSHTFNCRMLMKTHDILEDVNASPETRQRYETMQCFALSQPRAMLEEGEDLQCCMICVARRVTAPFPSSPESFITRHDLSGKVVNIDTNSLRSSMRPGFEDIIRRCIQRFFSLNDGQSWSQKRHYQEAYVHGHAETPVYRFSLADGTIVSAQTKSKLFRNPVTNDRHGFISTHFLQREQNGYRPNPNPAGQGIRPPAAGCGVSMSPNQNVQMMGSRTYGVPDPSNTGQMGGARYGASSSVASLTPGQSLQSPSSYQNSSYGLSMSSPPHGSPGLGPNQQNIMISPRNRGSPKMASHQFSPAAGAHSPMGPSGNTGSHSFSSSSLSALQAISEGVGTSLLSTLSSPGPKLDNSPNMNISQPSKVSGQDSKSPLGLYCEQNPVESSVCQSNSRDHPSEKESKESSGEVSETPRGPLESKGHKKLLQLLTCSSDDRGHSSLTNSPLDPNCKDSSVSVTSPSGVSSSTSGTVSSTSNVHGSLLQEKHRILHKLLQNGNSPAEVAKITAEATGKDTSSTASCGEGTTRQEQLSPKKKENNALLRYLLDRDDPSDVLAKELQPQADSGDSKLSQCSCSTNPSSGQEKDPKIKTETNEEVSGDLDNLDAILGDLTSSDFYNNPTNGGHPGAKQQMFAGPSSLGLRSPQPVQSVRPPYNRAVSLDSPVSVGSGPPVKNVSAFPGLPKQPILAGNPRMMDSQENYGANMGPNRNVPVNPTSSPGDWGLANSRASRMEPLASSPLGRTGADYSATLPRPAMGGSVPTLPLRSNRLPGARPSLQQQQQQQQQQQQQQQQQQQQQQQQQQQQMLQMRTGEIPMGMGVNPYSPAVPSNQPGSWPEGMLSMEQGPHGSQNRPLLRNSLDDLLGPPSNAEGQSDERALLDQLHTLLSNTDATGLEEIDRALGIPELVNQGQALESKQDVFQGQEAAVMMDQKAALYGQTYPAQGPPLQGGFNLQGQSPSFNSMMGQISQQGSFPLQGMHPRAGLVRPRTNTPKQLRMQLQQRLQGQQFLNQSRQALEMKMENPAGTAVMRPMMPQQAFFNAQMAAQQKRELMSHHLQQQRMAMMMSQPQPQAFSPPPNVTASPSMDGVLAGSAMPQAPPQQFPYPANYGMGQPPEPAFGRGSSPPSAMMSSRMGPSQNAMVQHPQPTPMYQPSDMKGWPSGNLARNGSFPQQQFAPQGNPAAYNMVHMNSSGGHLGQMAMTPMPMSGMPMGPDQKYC
VLA-4 inh: inhibition in a human VLA-4 binding assay. P13612. VLA-4 expressing cells, ligand binding flow cytometry. inhibition, % (about 7 µM as worked out from the volumes in the protocol). hit rate 0.2% among 330,000. AID 2557; in the data active means inhibition above about 50%
Arr AP2 CP1: blocks beta-arrestin peptide binding to human AP2 | AID 504908 | hit rate 2% among 1,300 | inhibition, % at 10 µM | shares compounds with Arr AP2 block | GST-AP2 beads, FITC arrestin peptide binding, flow cytometry; GST-fused beta2-adaptin appendage, R879A mutant;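 active means inhibition above a set limit, roughly 3 SD of non-fluorescent compound noise, cut at about 38% in these data; inactive means inhibition at or below that limit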;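 further: loss of bead fluorescence from 50 nM FITC arrestin peptide bound to appendage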
GST-FITC bead: disrupts GST binding to glutathione beads, arrestin-AP2 artifact; shares compounds with Arr AP2 block; GST-fluorescein binding to GSH beads, fluorescence, counter-screen; inhibition, % at 10 µM; hit rate 2% among 1,300; AID 588338;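 active means inhibition above 50%, about 3 SD of the inhibition seen with non-fluorescent compounds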;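 further: fluorescein maleimide labelled GST captured on 4 micron glutathione beads; higher means more loss of bead fluorescence from quenching or blocked binding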
Numbers stand for hits; - = inactive; . = no result given.

SMILES	GASC-1 inh	Arr AP2 block	p-CIP stab down	VLA-4 inh	Arr AP2 CP1	GST-FITC bead
O=S(=O)(Nc1ccc(Br)cn1)c1cccs1	-	-	-	-	.	.
Cc1ccc(Oc2ccc(C(=O)NC3CCSC3=O)cn2)cc1 (stereo not drawn)	-	-	-	-	.	.
Cc1ccc(CN2C(=O)CCC2C(=O)NCCCN2CCCC(C)C2)cc1 (stereo not drawn)	-	-	-	-	-	-
COc1ccc(NC(=O)CCC(=O)N(Cc2ccc(OC)c(OC)c2)c2nccs2)c(OC)c1	-	56.2	-	-	-	-
COc1cccc(NC(=O)CC(C)=O)c1	-	56.9	-	-	-	-
CC(=O)CC(=O)Nc1ccc(C(N)=O)cc1	-	-	-	-	-	-
Cc1ccc(NC(=O)Nc2cnccn2)c(C)c1	-	-	-	-	-	-
CCc1nnc(N/N=C/c2ccc(O)c(OC)c2)n1N	-	-	-	-	.	.
CCN(Cc1ccccc1)C(=O)CCNS(=O)(=O)c1cc(Br)cnc1N	-	-	-	-	.	.
O=CN1CCN(C(C(=O)NC2CCCC2)c2cc3c(cc2[N+](=O)[O-])OCO3)CC1 (stereo not drawn)	-	60.4	-	-	-	-
CCNc1ccc2noc3c2c1C(=O)c1ccccc1-3	-	62.9	-	-	-	91.0
CCOC(=O)N1CCN(C(=O)c2ccc(N(Cc3ccc(Cl)cc3)S(C)(=O)=O)cc2)CC1	-	-	-	-	.	.
CCN(CC)Cc1c(O)ccc2c(=O)c(Oc3ccccc3OC)coc12	-	56.2	-	-	-	-
Cc1cc(C)n2[nH]c(=O)c(N=Nc3cccc(Cl)c3)c2n1	-	90.4	-	-	-	-
CCOC(=O)c1cc(CC)sc1NC(=O)C1CC1	-	-	-	-	.	.
CN1/C(=C/C(=O)c2ccc(Cl)cc2)Sc2cc3c(cc21)OCO3	-	103.4	-	-	-	-
Cc1ccc(SCC(=O)OCC(=O)NCCNC(=O)COC(=O)CSc2ccc(C)c(C)c2)cc1C	-	68.1	.	-	-	-
O=[N+]([O-])c1ccc(CNc2cccc(Cl)c2)s1	-	60.4	-	-	-	-
COc1cccc(NC(=O)CC(=O)c2ccccc2)c1	-	63.0	-	-	-	-
COc1cc(C(=O)NC2CCCCC2)ccc1OCc1ccc(Cl)cc1Cl	-	106.0	-	-	-	-
COc1ccc(P(=O)(COc2ccc([N+](=O)[O-])cc2)c2ccc(OC)cc2)cc1	-	-	-	-	.	.
Cn1c(N)c(C(=O)COC(=O)c2ccc(F)cc2Cl)c(=O)n(C)c1=O	-	-	.	-	-	-
COc1cccc(NC(=O)Nc2cnccn2)c1	-	-	-	-	-	-
COc1cccc(C(=O)Nc2ccc(NC(=O)c3ccco3)c(Cl)c2)c1	-	55.7	-	-	-	-
CNc1ccc(C(=O)OCC(=O)NCc2ccc3c(c2)OCO3)cc1[N+](=O)[O-]	-	95.6	.	-	-	-
SMILES	GASC-1 inh	Arr AP2 block	p-CIP stab down	VLA-4 inh	Arr AP2 CP1	GST-FITC bead
CC(=O)C1=C(O)CC(c2ccccc2)CC1=NCCc1c(C)[nH]c2ccc(C)cc12 (stereo not drawn)	-	-	-	-	.	.
CCN(C[C@H]1N[C@@](C)(C(=O)OC)[C@H]2C(=O)N(C)C(=O)[C@@H]12)C(=O)c1ccccc1	.	-	.	-	.	.
O=C1c2ccccc2NC(c2cnc3ccccc3n2)N1O (stereo not drawn)	-	94.5	-	-	-	-
CC(C)Cn1c(N)c(C(=O)COC(=O)c2ccc(O)cc2)c(=O)n(C)c1=O	-	-	-	-	-	-
O=c1oc2ccccc2c2c1C(c1ccc(Cl)cc1)Nc1ccc3ccccc3c1-2 (stereo not drawn)	-	84.7	-	-	-	-
COc1ccc(OC)c(NC(=O)Nc2cnccn2)c1	-	56.0	-	-	-	-
Cc1nc2ccc(NC(=O)c3ccc4ccccc4n3)cc2s1	-	65.4	-	-	-	-
CSC[C@H](NC(=O)COc1cc2c(c3oc(=O)c(C)c(C)c13)CCC(C)(C)O2)C(=O)O	-	-	-	-	.	.
CCOc1ccc(NC(=O)CC2C(=O)N(c3ccc(OC)cc3)C(=O)N2CCc2ccc(OC)c(OC)c2)cc1 (stereo not drawn)	-	55.8	-	-	-	-
O=c1c2[nH]c3ccc(F)cc3c2ncn1CCN1CCOCC1	-	-	-	-	.	.
CO/N=C/C(c1ccc(Cl)nc1)S(=O)(=O)c1ccccc1 (stereo not drawn)	-	57.4	-	-	-	-
O=C(NCCCN1CCN(c2cccc(Cl)c2)CC1)C1CCC(=O)N1Cc1ccccc1Cl (stereo not drawn)	-	-	-	.	-	-
O=C(C[n+]1cc(Br)cc(Br)c1)c1cccc([N+](=O)[O-])c1	-	-	-	-	.	.
CCN(CC)C(=O)CSc1nc2cccnc2n1-c1ccccc1OC	-	-	-	-	.	.
O=C1CSC(c2cccc(O)c2)N1Cc1ccccc1 (stereo not drawn)	-	-	-	-	.	.
O=C(c1ccc(O)cc1)c1ccc(C(=O)c2ccc(O)cc2)cc1	-	-	-	-	.	.
O=C(Cn1ccnc1)c1ccc(Cl)cc1	-	55.0	-	-	-	-
COc1cc(C(=O)OCC(=O)c2c(N)n(C)c(=O)n(C)c2=O)ccc1OCCC(C)C	-	54.9	-	-	-	-
COc1cccc(CN2CC(C(=O)NCCN3CCOCC3)CCC2=O)c1 (stereo not drawn)	-	-	-	-	.	.
COc1cc(NC(=O)CCN2C(=O)NC3(CCCC3)C2=O)c(OC)cc1Cl	-	-	.	-	.	.
COc1cccc(-c2ccc3nnc(SCC(=O)N4CCCC4)n3n2)c1	-	-	.	-	.	.
O=c1[nH]cc(N=Cc2cc([N+](=O)[O-])ccc2O)c(=O)[nH]1	-	.	-	-	.	.
O=C(c1ccc(S(=O)(=O)NCc2ccco2)cc1)N1CCN(Cc2ccccc2)CC1	-	59.2	-	-	-	-
CC(C)c1ccc(C(=O)OCC(=O)c2c(N)n(C)c(=O)n(C)c2=O)cc1	-	-	.	-	-	-
COc1cccc(CNC(=O)c2ccncc2)c1	-	68.5	-	-	-	-
SMILES	GASC-1 inh	Arr AP2 block	p-CIP stab down	VLA-4 inh	Arr AP2 CP1	GST-FITC bead
Cc1[nH]n(-c2ccccc2)c(=O)c1C(C[N+](=O)[O-])c1ccc(Br)cc1 (stereo not drawn)	-	-	-	-	.	.
O=C(/C=C/c1cccs1)Nc1cccnc1	-	55.8	-	-	-	-
CC(C)NC(=O)Nc1ccc2c(c1)C(=O)N([C@@H](C)CO)C[C@@H](C)[C@@H](CN(C)S(=O)(=O)c1ccc(F)cc1)O2	-	-	.	-	.	.
COc1cccc(C(=O)Nc2ccc(NC(=O)c3ccco3)nc2)c1	-	-	-	-	.	.
COc1cccc(NC(=O)COc2coc(CN3CCc4ccccc4C3)cc2=O)c1	-	59.3	.	-	-	-
CCC(NC(=O)CCc1ccccc1)c1ccccc1 (stereo not drawn)	-	61.5	-	-	-	-
O=C(O)C1CCN(C(=O)c2ccc(Cl)cc2)CC1	-	-	-	-	.	.
O=C(Cn1nc(-c2ccccc2)ccc1=O)Nc1ccc(N2CCN(C(=O)c3ccccc3)CC2)cc1	-	-	-	-	.	.
COc1ccc(OCC(=O)Nc2ccccc2N2CCCCC2)cc1	-	-	-	-	.	.

Screens: PubChem BioAssay, several laboratories
